# How the values were obtained:
# Conditions in all cases: stereoisomer not certain
# [1] = tested on: T1, OR1B1
# T1 sequence (whole entry): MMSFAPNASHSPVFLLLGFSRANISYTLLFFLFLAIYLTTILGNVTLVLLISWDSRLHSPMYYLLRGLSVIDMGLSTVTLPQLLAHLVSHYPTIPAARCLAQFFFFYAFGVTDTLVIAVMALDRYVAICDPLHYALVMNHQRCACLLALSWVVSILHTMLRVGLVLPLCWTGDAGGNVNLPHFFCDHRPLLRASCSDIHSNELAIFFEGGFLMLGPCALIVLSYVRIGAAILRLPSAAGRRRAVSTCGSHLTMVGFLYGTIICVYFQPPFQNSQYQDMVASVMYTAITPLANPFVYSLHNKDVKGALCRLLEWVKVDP
# In short: (§1)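 Values were gathered from published papers (main text and supplementary material), with extra details requested from the original authors when needed, and checked for typos and inconsistencies. Each receptor–molecule pair is called responsive (active) if the original authors judged the measured signal statistically different from baseline, and non-responsive (inactive) otherwise. Assay methods varied by source, often transient mammalian cell-line luciferase assays. Recorded details include cell line, G-protein, co-transfected protein and tags.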
# [2] = molecular target: T2, OR1C1 (Homo sapiens) (UniProt Q15619)
# T2 sequence (whole entry): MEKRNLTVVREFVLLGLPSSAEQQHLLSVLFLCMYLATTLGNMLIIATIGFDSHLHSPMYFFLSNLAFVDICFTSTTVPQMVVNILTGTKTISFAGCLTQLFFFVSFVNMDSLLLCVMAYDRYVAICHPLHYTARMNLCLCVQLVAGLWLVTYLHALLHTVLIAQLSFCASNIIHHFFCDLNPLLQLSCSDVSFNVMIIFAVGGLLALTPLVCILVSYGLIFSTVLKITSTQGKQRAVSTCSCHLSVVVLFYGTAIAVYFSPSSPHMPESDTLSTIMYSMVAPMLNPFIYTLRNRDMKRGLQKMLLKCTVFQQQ
# In short: as §1
# [3] = molecular target: T3, OR1D2 (Homo sapiens) (UniProt P34982)
# T3 sequence (whole entry): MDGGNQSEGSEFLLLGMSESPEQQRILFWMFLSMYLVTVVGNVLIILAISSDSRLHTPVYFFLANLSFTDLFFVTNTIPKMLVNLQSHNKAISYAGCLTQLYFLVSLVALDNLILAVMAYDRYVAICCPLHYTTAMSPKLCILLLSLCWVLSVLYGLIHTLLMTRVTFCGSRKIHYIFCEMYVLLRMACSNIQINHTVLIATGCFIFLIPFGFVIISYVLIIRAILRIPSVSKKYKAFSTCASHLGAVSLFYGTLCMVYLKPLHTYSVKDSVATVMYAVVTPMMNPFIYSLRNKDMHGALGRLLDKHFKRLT
# In short: as §1
# [4] = tested on: OR1D2
# Chain of OR1D2 (as listed by the source): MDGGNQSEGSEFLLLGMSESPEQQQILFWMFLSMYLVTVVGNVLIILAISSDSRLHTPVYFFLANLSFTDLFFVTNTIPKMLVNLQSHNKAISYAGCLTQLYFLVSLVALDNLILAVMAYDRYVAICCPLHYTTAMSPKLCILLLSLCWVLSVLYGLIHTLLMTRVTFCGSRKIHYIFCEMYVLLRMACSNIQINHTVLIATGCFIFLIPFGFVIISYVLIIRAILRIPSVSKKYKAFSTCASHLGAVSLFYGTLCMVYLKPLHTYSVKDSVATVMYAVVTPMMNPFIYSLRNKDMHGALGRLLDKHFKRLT
# In short: as §1
# [5] = tested on: OR1A2 S155N
# Chain of OR1A2 S155N (as listed by the source, stated change not applied): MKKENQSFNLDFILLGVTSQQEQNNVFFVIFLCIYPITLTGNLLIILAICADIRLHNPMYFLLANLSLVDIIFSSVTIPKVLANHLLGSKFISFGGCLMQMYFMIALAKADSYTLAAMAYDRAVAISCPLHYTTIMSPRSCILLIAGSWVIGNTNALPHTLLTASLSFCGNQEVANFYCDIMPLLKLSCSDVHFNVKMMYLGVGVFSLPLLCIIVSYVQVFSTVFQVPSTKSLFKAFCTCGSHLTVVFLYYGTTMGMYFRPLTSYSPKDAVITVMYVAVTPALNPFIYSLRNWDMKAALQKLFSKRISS
# In short: as §1
# [6] = tested on: OR1A2 T154A S155N
# In short: as §1
# [7] = tested on: OR1A2 T154A
# Chain of OR1A2 T154A (as listed by the source, stated change not applied): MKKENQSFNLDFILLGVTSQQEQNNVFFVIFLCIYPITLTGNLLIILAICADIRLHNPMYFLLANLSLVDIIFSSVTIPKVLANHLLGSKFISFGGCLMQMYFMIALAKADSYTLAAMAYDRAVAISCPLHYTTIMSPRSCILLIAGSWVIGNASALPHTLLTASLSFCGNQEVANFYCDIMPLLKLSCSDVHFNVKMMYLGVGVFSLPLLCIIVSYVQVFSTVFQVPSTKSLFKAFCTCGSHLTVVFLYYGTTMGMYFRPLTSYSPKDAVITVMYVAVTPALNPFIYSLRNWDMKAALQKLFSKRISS
# In short: as §1
# [8] = tested on: OR1A2 T254V
# Chain of OR1A2 T254V (as listed by the source, stated change not applied): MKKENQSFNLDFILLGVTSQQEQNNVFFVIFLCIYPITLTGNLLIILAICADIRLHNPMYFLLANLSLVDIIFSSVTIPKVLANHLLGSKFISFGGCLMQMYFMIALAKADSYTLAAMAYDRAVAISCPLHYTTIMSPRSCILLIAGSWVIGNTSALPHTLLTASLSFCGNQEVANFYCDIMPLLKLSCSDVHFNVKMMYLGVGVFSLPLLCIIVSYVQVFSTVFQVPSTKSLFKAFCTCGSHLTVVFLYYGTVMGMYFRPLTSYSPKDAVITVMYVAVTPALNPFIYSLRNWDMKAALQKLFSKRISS
# In short: as §1
# [9] = tested on: OR1A2 V205I
# Chain of OR1A2 V205I (as listed by the source, stated change not applied): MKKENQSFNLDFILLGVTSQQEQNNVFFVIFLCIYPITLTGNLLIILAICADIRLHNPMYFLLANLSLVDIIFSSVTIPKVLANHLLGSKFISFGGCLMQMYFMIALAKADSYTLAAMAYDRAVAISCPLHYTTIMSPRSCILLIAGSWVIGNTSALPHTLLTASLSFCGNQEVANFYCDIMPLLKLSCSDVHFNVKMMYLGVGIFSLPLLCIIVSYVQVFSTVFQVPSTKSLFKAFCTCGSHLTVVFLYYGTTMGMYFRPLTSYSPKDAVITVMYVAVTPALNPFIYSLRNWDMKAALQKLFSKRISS
# In short: as §1
# [10] = tested on: OR1A2 V277T
# Chain of OR1A2 V277T (as listed by the source, stated change not applied): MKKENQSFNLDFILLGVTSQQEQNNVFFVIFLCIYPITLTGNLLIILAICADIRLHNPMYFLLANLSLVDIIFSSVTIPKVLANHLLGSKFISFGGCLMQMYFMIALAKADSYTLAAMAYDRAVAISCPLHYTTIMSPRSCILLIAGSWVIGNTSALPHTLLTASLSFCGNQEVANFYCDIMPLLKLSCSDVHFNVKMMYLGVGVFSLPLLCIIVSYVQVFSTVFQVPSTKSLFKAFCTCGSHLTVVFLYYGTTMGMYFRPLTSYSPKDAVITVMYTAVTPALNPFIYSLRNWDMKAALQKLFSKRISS
# In short: as §1
smiles,measurement,setting,value
CC1=NC(C)C(C)S1 (centres undefined),odorant receptor agonist call,[1],inactive
same,odorant receptor agonist call,[2],inactive
same,odorant receptor agonist call,[3],inactive
CCC1OC(=O)C(O)=C1C (centres undefined),odorant receptor agonist call,[1],inactive
same,odorant receptor agonist call,[2],inactive
same,odorant receptor agonist call,[3],inactive
CC(CO)CS (centres undefined),odorant receptor agonist call,[1],inactive
same,odorant receptor agonist call,[2],inactive
same,odorant receptor agonist call,[3],inactive
CCC(S)C(C)CO (centres undefined),odorant receptor agonist call,[1],inactive
same,odorant receptor agonist call,[2],inactive
same,odorant receptor agonist call,[3],inactive
O=c1ccc2ccccc2o1,odorant receptor agonist call,[2],active
CCCCC(S)C(C)CO (centres undefined),odorant receptor agonist call,[1],inactive
same,odorant receptor agonist call,[2],inactive
same,odorant receptor agonist call,[3],inactive
O=CCCCCc1ccccc1,odorant receptor agonist call,[3],inactive
CC(C=O)Cc1ccc(C(C)C)cc1 (centres undefined),odorant receptor agonist call,[3],active
CCCCCCC=CCCC=O,odorant receptor agonist call,[1],inactive
same,odorant receptor agonist call,[2],inactive
same,odorant receptor agonist call,[3],inactive
CCCC(S)CCOC(C)=O (centres undefined),odorant receptor agonist call,[1],inactive
same,odorant receptor agonist call,[2],inactive
same,odorant receptor agonist call,[3],inactive
CC(CC=O)c1ccccc1 (centres undefined),odorant receptor agonist call,[3],active
CC(=O)c1c(C)c([N+](=O)[O-])c(C(C)(C)C)c([N+](=O)[O-])c1C,odorant receptor agonist call,[1],inactive
same,odorant receptor agonist call,[2],inactive
COc1ccc(CC(C)C=O)cc1 (centres undefined),odorant receptor agonist call,[3],active
Cc1cnc(C)c(C)n1,odorant receptor agonist call,[1],inactive
same,odorant receptor agonist call,[2],inactive
same,odorant receptor agonist call,[3],inactive
O=C(O)CCc1ccccc1,odorant receptor agonist call,[3],inactive
CC(C=O)Cc1ccc(C(C)(C)C)cc1 (centres undefined),odorant receptor agonist call,[3],inactive
same,odorant receptor agonist call,[4],inactive
CC(C)=CCCC(C)CCO (centres undefined),odorant receptor agonist call,[5],inactive
same,odorant receptor agonist call,[6],inactive
same,odorant receptor agonist call,[7],inactive
same,odorant receptor agonist call,[8],inactive
same,odorant receptor agonist call,[9],inactive
same,odorant receptor agonist call,[10],inactive
CC1=C(O)C(=O)C(C)O1 (centres undefined),odorant receptor agonist call,[1],inactive
same,odorant receptor agonist call,[2],inactive
same,odorant receptor agonist call,[3],inactive
CCc1ccc(CC(C)(C)C=O)cc1,odorant receptor agonist call,[3],active
CC(C)(C)c1ccc(OCC=O)cc1,odorant receptor agonist call,[3],active
CC1=C(O)C(=O)OC1C (centres undefined),odorant receptor agonist call,[1],inactive
same,odorant receptor agonist call,[2],inactive
same,odorant receptor agonist call,[3],inactive
CCCCCC(=O)C(C)C(C)=O (centres undefined),odorant receptor agonist call,[1],inactive
same,odorant receptor agonist call,[2],inactive
same,odorant receptor agonist call,[3],inactive
CC=Cc1ccc(OC)cc1,odorant receptor agonist call,[3],inactive
CC1CCCCCCCCCCCCC(=O)C1 (centres undefined),odorant receptor agonist call,[1],inactive
same,odorant receptor agonist call,[2],inactive
